Key:
[1] = molecular target: T1, Polyunsaturated fatty acid 5-lipoxygenase (Homo sapiens, UniProt P09917); experiment: Inhibition of human recombinant 5-LOX expressed in Escherichia coli BL21 incubated for 10 mins in presence of arachidonic acid by RP-HPLC based cell-free assay
T1 sequence (P09917 whole entry): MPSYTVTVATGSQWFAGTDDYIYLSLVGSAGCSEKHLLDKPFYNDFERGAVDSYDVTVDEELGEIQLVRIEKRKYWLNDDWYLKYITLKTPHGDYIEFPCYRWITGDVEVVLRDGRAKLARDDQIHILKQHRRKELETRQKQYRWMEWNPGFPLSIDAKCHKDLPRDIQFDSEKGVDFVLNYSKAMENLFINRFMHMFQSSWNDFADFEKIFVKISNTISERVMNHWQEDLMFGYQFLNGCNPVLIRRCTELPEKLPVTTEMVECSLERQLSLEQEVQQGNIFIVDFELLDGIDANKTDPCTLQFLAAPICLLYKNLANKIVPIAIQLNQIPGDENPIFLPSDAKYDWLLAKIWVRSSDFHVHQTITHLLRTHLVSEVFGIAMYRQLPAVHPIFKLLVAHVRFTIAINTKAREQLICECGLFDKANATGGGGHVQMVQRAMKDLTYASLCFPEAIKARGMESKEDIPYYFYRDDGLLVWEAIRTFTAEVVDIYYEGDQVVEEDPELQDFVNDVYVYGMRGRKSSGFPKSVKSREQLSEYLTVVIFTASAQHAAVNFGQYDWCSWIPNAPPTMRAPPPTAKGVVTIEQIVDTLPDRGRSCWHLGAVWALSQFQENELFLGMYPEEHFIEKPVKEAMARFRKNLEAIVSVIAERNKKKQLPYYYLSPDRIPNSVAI
Outline: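 Recombinant human 5-LO, semi-purified from a 40,000 × g lysate supernatant on ATP-agarose, diluted in ice-cold PBS with 1 mM EDTA and 1 mM ATP. Preincubated 10 min at 4 °C with compound or 0.1% DMSO, warmed 30 s at 37 °C, then started with 2 mM CaCl₂ plus 20 µM AA. Reaction 10 min at 37 °C, stopped with cold methanol, products by RP-HPLC. IC₅₀ from 4–5 concentrations.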

[2] = molecular target: T1, Polyunsaturated fatty acid 5-lipoxygenase; experiment: Inhibition of 5-LOX in A23187-stimulated human blood PMNL assessed as reduction in lipoxygenase products formation pre-incubated for 15 mins followed by stimulation with A23187 for 10 mins by RP-HPLC based cell based assay
Outline: (§1)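 Human PMNL (5 × 10⁶ in 1 ml PBS pH 7.4, 1 mg/ml glucose, 1 mM CaCl₂), preincubated 15 min at 37 °C with compound or 0.1% DMSO, then stimulated 10 min at 37 °C with A23187, with or without AA. 5-LO products measured. Values are mean ± S.E. of 3–4 independent experiments. IC₅₀ read graphically from 4–5 concentrations.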

[3] = molecular target: T1, Polyunsaturated fatty acid 5-lipoxygenase; experiment: Inhibition of 5-LOX in A23187-stimulated human blood PMNL assessed as reduction in lipoxygenase products formation in presence of arachidonic acid pre-incubated for 15 mins followed by stimulation with A23187 for 10 mins by RP-HPLC based cell based assay; outline: as §1
[4] = molecular target: T2, Polyunsaturated fatty acid lipoxygenase ALOX15 (Homo sapiens) (UniProt P16050); experiment: Inhibition of 15-LOX-1 in human blood PMNL assessed as remaining activity by measuring 15-HETE synthesis at 10 uM
T2 sequence (whole entry): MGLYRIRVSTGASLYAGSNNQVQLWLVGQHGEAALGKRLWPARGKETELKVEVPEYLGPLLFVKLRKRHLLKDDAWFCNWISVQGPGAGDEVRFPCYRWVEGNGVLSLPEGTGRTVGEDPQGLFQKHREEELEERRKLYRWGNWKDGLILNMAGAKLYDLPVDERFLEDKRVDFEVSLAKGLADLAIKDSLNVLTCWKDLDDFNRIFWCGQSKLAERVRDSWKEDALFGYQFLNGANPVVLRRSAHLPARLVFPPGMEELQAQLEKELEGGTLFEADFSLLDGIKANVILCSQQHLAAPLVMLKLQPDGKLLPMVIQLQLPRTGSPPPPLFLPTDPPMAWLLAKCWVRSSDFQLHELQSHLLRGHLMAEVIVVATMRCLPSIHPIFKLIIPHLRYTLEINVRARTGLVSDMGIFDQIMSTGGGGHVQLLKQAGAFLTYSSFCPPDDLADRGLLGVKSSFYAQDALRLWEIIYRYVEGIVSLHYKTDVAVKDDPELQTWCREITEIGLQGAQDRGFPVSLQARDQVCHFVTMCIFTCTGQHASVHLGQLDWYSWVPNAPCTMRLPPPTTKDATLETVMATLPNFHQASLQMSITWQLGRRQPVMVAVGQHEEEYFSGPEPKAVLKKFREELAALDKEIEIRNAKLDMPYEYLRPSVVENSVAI
Outline: (§2)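 PMNL isolated from heparinized blood of fasted healthy donors by dextran sedimentation and Nycoprep centrifugation, with hypotonic lysis of erythrocytes. Cells at 5 × 10⁶ in 1 ml PBS pH 7.4 with 1 mg/ml glucose and 1 mM CaCl₂, preincubated 15 min at 37 °C with compound or 0.1% DMSO vehicle, then stimulated 10 min at 37 °C. 12-HETE or 15-HETE formation measured.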

[5] = molecular target: T3, Polyunsaturated fatty acid lipoxygenase ALOX12 (Homo sapiens) (UniProt P18054); experiment: Inhibition of 12-LOX in human blood PMNL assessed as remaining activity by measuring 12-HETE synthesis at 10 uM; outline: as §2
T3 sequence (whole entry): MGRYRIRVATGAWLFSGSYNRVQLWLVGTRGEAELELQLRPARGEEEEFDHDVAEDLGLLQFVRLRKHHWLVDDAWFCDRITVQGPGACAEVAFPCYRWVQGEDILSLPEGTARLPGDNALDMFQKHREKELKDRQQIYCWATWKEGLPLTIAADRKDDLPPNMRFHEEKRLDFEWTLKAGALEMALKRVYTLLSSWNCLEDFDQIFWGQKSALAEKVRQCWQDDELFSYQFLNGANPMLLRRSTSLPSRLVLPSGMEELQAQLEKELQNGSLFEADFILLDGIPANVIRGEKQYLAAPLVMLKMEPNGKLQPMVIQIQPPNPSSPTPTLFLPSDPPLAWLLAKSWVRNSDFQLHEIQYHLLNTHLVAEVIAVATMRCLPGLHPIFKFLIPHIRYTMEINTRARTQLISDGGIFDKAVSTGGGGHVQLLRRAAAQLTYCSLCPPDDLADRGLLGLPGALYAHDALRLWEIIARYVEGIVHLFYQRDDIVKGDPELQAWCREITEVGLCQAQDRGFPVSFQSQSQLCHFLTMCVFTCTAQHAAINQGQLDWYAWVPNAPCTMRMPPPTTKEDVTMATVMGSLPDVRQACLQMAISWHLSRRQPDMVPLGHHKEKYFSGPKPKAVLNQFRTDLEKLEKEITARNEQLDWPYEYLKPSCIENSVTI

CCCCCCCCCCC1=C(O)C(=O)C=C(O)C1=O
IC50 [1]: 180 nM | IC50 [2]: 2000 nM | IC50 [3]: 7100 nM | Activity [4]: 90% | Activity [5]: 76%

N#C/C(=C\c1ccc(O)c(O)c1)C(=O)OC/C=C/c1ccccc1
Activity [4]: 5.2% | Activity [5]: 0.91%

COC1=CC(=O)C(=O)C(C/C=C(\C)CCC=C(C)C)=C1OC
IC50 [1]: 600 nM | IC50 [2]: 380 nM | IC50 [3]: 390 nM | Activity [4]: 125% | Activity [5]: 72.8%

CCCCCCCCCCCCCC1=C(OC)C(=O)C=C(OC)C1=O
IC50 [1]: 260 nM | IC50 [2]: 230 nM | IC50 [3]: 310 nM | Activity [4]: 84.1% | Activity [5]: 58.8%

CCCCCCCCCCCC1=C(OC)C(=O)C=C(OC)C1=O
IC50 [1]: 930 nM | IC50 [2]: 200 nM | IC50 [3]: 590 nM | Activity [4]: 93.4% | Activity [5]: 161%

CCCCCCCCC1=C(OC)C(=O)C=C(OC)C1=O
IC50 [1]: 1200 nM | IC50 [2]: 320 nM | IC50 [3]: 570 nM | Activity [4]: 123% | Activity [5]: 89.6%

CCCCCCCCCCCCCCCC1=C(OC)C(=O)C=C(OC)C1=O
IC50 [1]: 270 nM | IC50 [2]: 390 nM | IC50 [3]: 860 nM | Activity [4]: 115% | Activity [5]: 87.3%

CCCCCCCCCCCCCCC1=C(OC)C(OC)=CC(=O)C1=O
IC50 [1]: 40 nM | IC50 [2]: 120 nM | IC50 [3]: 90 nM | Activity [4]: 139% | Activity [5]: 87.3%

COC1=CC(=O)C(=O)C(C/C=C(\C)CC/C=C(\C)CCC=C(C)C)=C1OC
IC50 [1]: 300 nM | IC50 [2]: 150 nM | IC50 [3]: 100 nM | Activity [4]: 174% | Activity [5]: 211%

CCCCCCCCCCCCCCC1=C(O)C(=O)C=C(O)C1=O
IC50 [1]: 170 nM | IC50 [2]: 3100 nM | IC50 [3]: 5100 nM | Activity [4]: 139% | Activity [5]: 101%

CCCCCCCCCCC1=C(OC)C(=O)C=C(OC)C1=O
IC50 [1]: 1800 nM | IC50 [2]: 600 nM | IC50 [3]: 1700 nM | Activity [5]: 144%

CCCCCCCCCCCC1=C(O)C(=O)C=C(OC)C1=O [5-O-METHYLEMBELIN]
IC50 [1]: 3800 nM | IC50 [2]: 680 nM | IC50 [3]: 1300 nM | Activity [4]: 131% | Activity [5]: 138%

CCCCCCCCCCCCCCC1=C(O)C(=O)C=C(OC)C1=O
IC50 [1]: 420 nM | IC50 [2]: 270 nM | IC50 [3]: 490 nM | Activity [4]: 116% | Activity [5]: 114%

CCCCCCCCCCCCCCC1=C(OC)C(=O)C=C(OC)C1=O
IC50 [1]: 210 nM | IC50 [2]: 290 nM | IC50 [3]: 1400 nM | Activity [4]: 116% | Activity [5]: 84.5%

— ChEMBL document CHEMBL3414543, “Novel series of benzoquinones with high potency against 5-lipoxygenase in human polymorphonuclear leukocytes” (Eur J Med Chem, 2015)
